SIRT5 inh: blocks human SIRT5 desuccinylation of peptide | Purified SirT5, succinyl-peptide AMC, trypsin-coupled fluorescence | inhibition, % at 15 µM | Q9NXA8 | hit rate 1.1% among 330,000; in the data active = inhibition above about 15%; inconclusive = no clear call, values can overlap the other calls
Target sequence (Q9NXA8 whole entry, looked up): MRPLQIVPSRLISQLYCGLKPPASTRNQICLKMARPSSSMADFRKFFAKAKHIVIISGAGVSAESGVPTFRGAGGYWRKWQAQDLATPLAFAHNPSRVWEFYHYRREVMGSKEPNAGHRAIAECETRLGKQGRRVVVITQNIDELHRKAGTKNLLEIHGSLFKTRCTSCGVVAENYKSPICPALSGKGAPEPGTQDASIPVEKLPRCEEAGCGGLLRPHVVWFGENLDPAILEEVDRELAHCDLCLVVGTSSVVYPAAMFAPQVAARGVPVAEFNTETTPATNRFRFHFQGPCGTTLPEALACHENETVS
PGC1a acetyl inh: PGC1a acetylation modulation, inhibitor mode. U2OS PGC1a acetylation, AlphaScreen anti-acetyl-lysine; with virally co-expressed GCN5 acetyltransferase. inhibition, % at 15.6 µM. hit rate 0.17% among 350,000;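 active = every replicate shows inhibition of at least 40%; inconclusive = mean inhibition at least 40% but some replicate below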;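 also: 0% = neutral control wells and 100% = positive control wells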
Statin myotox sup: protects C2C12 myotubes from simvastatin toxicity; ATP luminescence, 48 h; scaled: DMSO 0, geranylgeraniol control 100; rescue of ATP level, % at 7.49 µM; hit rate 0.78% among 330,000; AID 602340;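 active = mean ATP rescue above about 67%, or every replicate alone reaching that limit, limit read from the data, passing the limit was not always enough; inconclusive = no clear call, values can overlap the other calls; inactive = mean under the limit and some replicate under it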;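 also: myotubes were challenged with 10 µM simvastatin during compound exposure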
S100A4 inh HTS: inhibitors of human S100A4 binding to myosin IIA peptide | inhibition, % at 10.7 µM | hit rate 0.14% among 360,000 | S100A4/TAMRA-MyoIIA peptide fluorescence polarization;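 active = mean inhibition of at least 70% across replicates, with every replicate also reaching that level; inconclusive = mean inhibition reaches 70% but some replicates fall short; inactive = mean inhibition below 70%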
Target sequence (P26447 whole entry, looked up): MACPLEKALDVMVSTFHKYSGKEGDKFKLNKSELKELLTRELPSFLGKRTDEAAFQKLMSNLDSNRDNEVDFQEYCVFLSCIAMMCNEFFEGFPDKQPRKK
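Test system: S100A4 monomer protein; Medium: HEPES pH 7.2 with CaCl2, KCl, NaCl, DTT, Triton; Probe or stimulus: TAMRA-labelled myosin IIA heavy-chain peptide probe, 5 nM; Doses: one dose per compound; Times: polarization read 5 min after assay mix addition, stable 5–60 min; Benchmarks: neutral control DMSO, positive control TFP.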
DENV2 CPE rescue: inhibitors of DENV2 cytopathic effect; DENV2-infected cells, cytopathic effect rescue, plate reader; AID 651640; hit rate 1.7% among 350,000; CPE inhibition, % at 9.99 µM; in the data active = CPE inhibition above about 20%, passing the limit was not always enough; inconclusive = no clear call, values can overlap the other calls; tested in BHK-21 cells;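 also: 0% = median of neutral control wells and 100% = median of positive control wells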
Numbers without * were called inactive; ? = inconclusive; . = not tested or not shown; ! = a repeat was not active. Only some compounds are listed: those with a hit (about 2.9% of all), similar ones and a draw of the others.

SMILES	SIRT5 inh	PGC1a acetyl inh	Statin myotox sup	S100A4 inh HTS	DENV2 CPE rescue
Cc1ccccc1OCC(=O)Nc1ccc(N2CCOCC2)cc1N1CCOCC1	-5	-7	-17	7	3
COc1ccc(NC(=O)Nc2ccc3c(c2)CC(=O)N([C@@H](C)CO)C[C@H](C)[C@@H](CN(C)C(=O)Nc2ccccc2)O3)cc1	-1	1	-5	0	46*
Cn1cc(CN2CCCC(CNS(=O)(=O)c3cccc4cccnc34)C2)cn1 (centres undefined)	-3	-1	.	0	16
COc1ccc(NC(=O)N(C)C[C@H]2Oc3c(NS(=O)(=O)c4cccs4)cccc3C(=O)N([C@H](C)CO)C[C@@H]2C)cc1	0	-4	-8	-32	14
O=C(O)C[C@@H]1CC[C@H](NC(=O)Nc2ccccc2)[C@H](CO)O1	2	-6	-19	11	12
O=C(Nc1cccnc1)Nc1cccc(F)c1	-1	.	-2	14	-6
CC(C)NC(=O)Nc1ccc2c(c1)C(=O)N([C@@H](C)CO)C[C@H](C)[C@H](CN(C)C(=O)Nc1ccccc1)O2	.	1	-4	-4	-2
O=C1[C@H](Cc2ccccc2)NCC=CC[C@H](c2ccc(Cl)cc2)N1Cc1ccccc1	.	-3	-11	-1	25*
C[C@@H]1CN([C@@H](C)CO)C(=O)c2cc(NC(=O)Nc3ccc(C(F)(F)F)cc3)ccc2O[C@@H](C)CCCCO[C@@H]1CN(C)Cc1ccc2c(c1)OCO2	0	-7	.	-3	-31
Cc1ccc(S(=O)(=O)Nc2ccc3c(c2)C(=O)N([C@@H](C)CO)C[C@H](C)[C@@H](CN(C)Cc2ccc(C(F)(F)F)cc2)OCCCC[C@H](C)O3)cc1	23*	-10	.	-3	-25
C[C@@H]1CN([C@H](C)CO)C(=O)c2cc(NS(=O)(=O)c3ccc(Cl)cc3)ccc2O[C@@H](C)CCCCO[C@H]1CN(C)S(=O)(=O)c1ccccc1	19*	-1	.	-56	1
O=C(C1CC1)N1[C@@H](CO)[C@@H]2c3ccccc3NC[C@@H]21	-3	3	3	-4	95*
O=C(N[C@H]1C=C[C@H](CC(=O)N2CCCCC2)O[C@@H]1CO)c1ccccn1	0	4	-2	1	5
COc1ccc(Cl)cc1-c1cc(C(=O)Nc2ccccc2)[nH]n1	.	-19	-21	-5	-4
CCNC(=O)C[C@H]1CC[C@H]2[C@@H](COC[C@@H](O)CN2C(=O)C2CCCC2)O1	1	9	1	-23	107*
C[C@H](CO)N1C[C@H](C)[C@@H](CN(C)Cc2ccc3c(c2)OCCN3C)OCc2ccccc2-c2c(n(C)c3ccccc23)C1=O	6	-4	.	4	37*
COc1ccc(C=NNc2ccc(S(=O)(=O)Nc3ccccc3C(=O)O)cc2[N+](=O)[O-])c(OC)c1	44*	7	2	0	.
CCC(=O)N1CC(=O)N2[C@H](C1)[C@H](c1ccc(C#Cc3cccnc3)cc1)[C@@H]2CO	-5	-3	.	-1	-3
O=C(Cc1cn2ccsc2n1)NCc1ccccc1	-1	5	10	5	3
O=C(COc1ccccc1)N1CCN(c2nnc(-c3ccccc3)c3ccccc23)CC1	.	.	79*	.	.
CCCNC(=O)C[C@H]1CC[C@H]2[C@@H](COC[C@H](O)CN2C(=O)c2cccnc2)O1	2	8	-28	-15	-1
Cc1cccc(Nc2cc(=O)[nH]c(=O)[nH]2)c1	-1	.	.	-1	-1
O=C(CC(c1ccco1)S(=O)(=O)c1ccccc1)c1ccccc1 (centres undefined)	20*	-2	3	-5	1
C[C@H](CO)N1C[C@H](C)[C@H](CN(C)Cc2ccccc2)Oc2ccc(NC(=O)Cc3ccccc3)cc2CC1=O	-3	.	15	3	-4
CO[C@@H]1CN(C)C(=O)c2cc(NC(=O)c3cnccn3)ccc2OC[C@@H](C)N(C(C)=O)C[C@H]1C	.	6	13	9	18
SMILES	SIRT5 inh	PGC1a acetyl inh	Statin myotox sup	S100A4 inh HTS	DENV2 CPE rescue
COc1ccc(S(=O)(=O)N(C)C[C@@H]2Oc3c(NC(=O)c4cc(C)nn4C)cccc3C(=O)N([C@H](C)CO)C[C@@H]2C)cc1	4	6	-29	3	-2
COc1ccccc1CNC(=O)C[C@@H]1CC[C@@H]2[C@@H](COc3ccc(NS(=O)(=O)c4ccc(C)cc4)cc3C(=O)N2C)O1	1	-4	-6	-1	1
CCN(C)C1CN(Cc2cn(Cc3ccc(F)cc3)nn2)S(=O)(=O)C1 (centres undefined)	-2	.	.	5	46*
C[C@@H]1CN([C@H](C)CO)C(=O)c2cccc(NS(C)(=O)=O)c2O[C@@H]1CN(C)CC1CCCCC1	18*	9	4	6	16
C[C@H]1CN([C@@H](C)CO)C(=O)Cc2cc(NS(=O)(=O)c3ccc(F)cc3)ccc2O[C@@H]1CN(C)S(C)(=O)=O	2	6	27	-3	46*
COc1cc(NC(=O)Cc2cccc3ccccc23)c(C(=O)O)cc1OC	-2	.	83*	-3	4
CO[C@@H]1CC[C@@H]2CCOc3c(C#N)cccc3C(=O)N(C)C[C@@H](OC)[C@@H](C)C(=O)N(C)C[C@@H]1O2	35*	.	6	10	-2
CCOC(=O)CSC1=C(C#N)C(c2sccc2C)C(C(C)=O)=C(C)N1 (centres undefined)	34*	.	.	1	0
Cn1c(/N=C/c2c(O)ccc3ccccc23)nc2ccccc21	.	-19	75*	.	.
CCOC(=O)C(=Cc1ccc(Br)cc1)C(=O)OCC	-2	13	13	5	1
O=C(c1ccccc1)N1CCN(C(=O)C2CC2)CC1	-1	.	34	-1	-4
C[C@H]1CN([C@@H](C)CO)C(=O)c2cccc(NC(=O)c3ccc(-c4nccs4)cc3)c2O[C@@H]1CN(C)Cc1ccc(C(=O)O)cc1	3	-1	.	-2	-13
O=C(c1ccccc1)N1CC[C@@H]2[C@H]1c1cc(C#Cc3cccc(F)c3)ccc1N[C@@H]2CO	.	-1	-9	.	43*
COc1ccc(OC)c(CN2C(=O)CN(S(C)(=O)=O)CC2(C)C(=O)NCc2ccccc2)c1 (centres undefined)	-2	.	.	-2	32*
